Reference: ChEMBL document CHEMBL1128501, “Synthesis and biological evaluation of 14-alkoxymorphinans. 11. 3-Hydroxycyprodime and analogues: opioid antagonist profile in comparison to cyprodime” (J Med Chem, 1995)

Key:
[1] = biological target: Kappa-type opioid receptor (Mus musculus) (UniProt P33534); experiment: Binding affinity was evaluated by measuring the ability to displace CI977 radioligand binding from Opioid receptor kappa 1 in mouse vas deferens preparation
In short: (§1)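 Electrically stimulated isolated mouse vas deferens. Test compound was given as antagonist against agonist-induced responses: DAMGO for μ, DPDPE for δ, and CI977 or other κ agonists for κ. Ke = [antagonist]/(DR − 1), where DR is the ratio of equiactive agonist concentrations with and without antagonist.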

Mu-type opioid receptor [2] = biological target: T1, Mu-type opioid receptor (Cavia porcellus, UniProt P97266); experiment: […] binding affinity was evaluated by measuring the ability to displace [3H]DAMGO radioligand binding from Opioid receptor mu 1 in guinea pig brain membranes; parameters: species or system Membrane
In short: (§2)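 Radioligand displacement in guinea pig brain homogenates in 50 mM Tris-HCl, pH 7.4, for 40 min at 25 °C. Radioligands were [3H]DAMGO for μ, [3H]U69593 for κ and [3H]DPDPE for δ sites. Result given as Ki.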

[3] = biological target: T2, Kappa-type opioid receptor (Cavia porcellus, UniProt P41144); experiment: Binding affinity was evaluated by measuring the ability to displace [3H]U-69593 radioligand binding from Opioid receptor kappa 1 in guinea pig brain membranes; type: cell membranes, Membrane; in short: as §2
[4] = biological target: Delta-type opioid receptor (Mus musculus) (UniProt P32300); experiment: Binding affinity was evaluated by measuring the ability to displace DPDPE radioligand binding from delta opioid receptor in mouse vas deferens preparation; in short: as §1
[5] = biological target: Mu-type opioid receptor (Mus musculus) (UniProt P42866); experiment: Binding affinity was evaluated by measuring the ability to displace [3H]-DAMGO radioligand binding from Opioid receptor mu 1 in mouse vas deferens preparation; in short: as §1
Mu-type opioid receptor [6] = biological target: T1, Mu-type opioid receptor; experiment: Binding affinity was evaluated by measuring the ability to displace [3H]DAMGO radioligand binding from Opioid receptor mu 1 in guinea pig brain membranes; type: cell membranes, Membrane; in short: as §2
[7] = biological target: T2, Kappa-type opioid receptor; experiment: […] binding affinity was evaluated by measuring the ability to displace [3H]U-69593 radioligand binding from Opioid receptor kappa 1 in guinea pig brain membranes; parameters: species or system Membrane; in short: as §2
[8] = biological target: Kappa-type opioid receptor (Mus musculus) (UniProt P33534); experiment: Binding affinity for kappa opioid receptor against agonist (CI977) in mouse vas deferens preparation; in short: as §1
[9] = biological target: Kappa-type opioid receptor (Mus musculus) (UniProt P33534); experiment: Binding affinity for kappa opioid receptor against agonist (U-69,593) in mouse vas deferens preparation; in short: as §1
[10] = biological target: Kappa-type opioid receptor (Mus musculus) (UniProt P33534); experiment: Binding affinity for kappa opioid receptor against agonist (dynorphine) in mouse vas deferens; type: tissue-based; in short: as §1
[11] = biological target: Kappa-type opioid receptor (Mus musculus) (UniProt P33534); experiment: Binding affinity for kappa opioid receptor against agonist (ethylketocyclazocine) in mouse vas deferens; type: tissue-based; in short: as §1
[12] = biological target: Kappa-type opioid receptor (Mus musculus) (UniProt P33534); experiment: Binding affinity was evaluated by measuring the ability from displace CI977 radioligand binding to Opioid receptor kappa 1 in mouse vas deferens preparation; in short: as §1
[13] = biological target: Kappa-type opioid receptor (Cavia porcellus) (UniProt P41144); experiment: Binding affinity for kappa opioid receptor against agonist (CI977) in guinea pig ileum preparations; type: tissue-based
In short: (§3)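 Myenteric-plexus longitudinal muscle of guinea pig ileum. Test compound was given as antagonist against κ agonist responses. Ke = [antagonist]/(DR − 1), where DR is the ratio of equiactive agonist concentrations with and without antagonist, from separate determinations.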

[14] = biological target: Kappa-type opioid receptor (Cavia porcellus) (UniProt P41144); experiment: Binding affinity for kappa opioid receptor against agonist (U-69,593) in guinea pig ileum preparations; type: tissue-based; in short: as §3
[15] = biological target: Kappa-type opioid receptor (Cavia porcellus) (UniProt P41144); experiment: Binding affinity for kappa opioid receptor against agonist (ethylketocyclazocine) in guinea pig ileum preparations; type: tissue-based; in short: as §3
[16] = biological target: Delta-type opioid receptor (Mus musculus) (UniProt P32300); experiment: Binding affinity was evaluated by measuring the ability from displace DPDPE radioligand binding from delta opioid receptor in mouse vas deferens preparation; in short: as §1
[17] = biological target: Kappa-type opioid receptor (Cavia porcellus) (UniProt P41144); experiment: Binding affinity for kappa opioid receptor against agonist (trifluadom) in guinea pig ileum preparations; type: tissue-based; in short: as §3
[18] = biological target: Mu-type opioid receptor (Mus musculus) (UniProt P42866); experiment: […] binding affinity was evaluated by measuring the ability from displace [3H]DAMGO radioligand binding to mu opioid receptor in mouse vas deferens preparation; in short: as §1

T1 sequence (P97266 whole entry): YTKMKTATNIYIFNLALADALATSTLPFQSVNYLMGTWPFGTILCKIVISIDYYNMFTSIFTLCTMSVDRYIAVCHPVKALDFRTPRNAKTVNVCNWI
Sequence of Mu-type opioid receptor (Mus musculus) (P42866 whole entry): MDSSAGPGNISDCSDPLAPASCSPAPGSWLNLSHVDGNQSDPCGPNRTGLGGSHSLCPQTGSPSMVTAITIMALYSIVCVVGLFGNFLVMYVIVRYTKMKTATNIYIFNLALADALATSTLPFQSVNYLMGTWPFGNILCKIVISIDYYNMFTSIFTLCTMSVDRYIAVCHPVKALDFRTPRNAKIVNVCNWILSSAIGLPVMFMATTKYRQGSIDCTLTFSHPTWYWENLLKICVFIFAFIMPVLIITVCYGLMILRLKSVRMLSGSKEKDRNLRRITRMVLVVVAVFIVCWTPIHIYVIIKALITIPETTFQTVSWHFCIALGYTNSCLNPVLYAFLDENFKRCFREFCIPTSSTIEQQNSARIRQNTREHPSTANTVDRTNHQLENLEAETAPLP
Sequence of Kappa-type opioid receptor (Cavia porcellus) (P41144 whole entry): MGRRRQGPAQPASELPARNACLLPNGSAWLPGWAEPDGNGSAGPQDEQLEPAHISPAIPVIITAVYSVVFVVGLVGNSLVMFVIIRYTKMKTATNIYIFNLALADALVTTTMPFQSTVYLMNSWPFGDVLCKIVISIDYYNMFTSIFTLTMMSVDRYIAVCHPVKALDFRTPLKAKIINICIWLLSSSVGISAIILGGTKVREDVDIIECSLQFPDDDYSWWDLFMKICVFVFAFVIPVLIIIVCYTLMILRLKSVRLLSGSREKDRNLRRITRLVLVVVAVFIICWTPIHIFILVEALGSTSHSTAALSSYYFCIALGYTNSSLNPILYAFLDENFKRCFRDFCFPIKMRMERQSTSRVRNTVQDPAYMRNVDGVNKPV
T2 sequence (P41144 whole entry): as above
Sequence of Delta-type opioid receptor (Mus musculus) (P32300 whole entry): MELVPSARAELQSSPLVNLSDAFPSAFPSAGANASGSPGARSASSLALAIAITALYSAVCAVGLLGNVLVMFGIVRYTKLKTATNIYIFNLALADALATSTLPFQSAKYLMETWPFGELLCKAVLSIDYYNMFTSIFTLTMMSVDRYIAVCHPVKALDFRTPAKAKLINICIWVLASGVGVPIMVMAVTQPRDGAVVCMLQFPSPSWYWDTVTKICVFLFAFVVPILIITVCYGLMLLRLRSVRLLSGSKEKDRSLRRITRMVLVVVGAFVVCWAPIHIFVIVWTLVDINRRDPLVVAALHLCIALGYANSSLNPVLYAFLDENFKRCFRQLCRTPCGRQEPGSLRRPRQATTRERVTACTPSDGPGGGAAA
Sequence of Kappa-type opioid receptor (Mus musculus) (P33534 whole entry): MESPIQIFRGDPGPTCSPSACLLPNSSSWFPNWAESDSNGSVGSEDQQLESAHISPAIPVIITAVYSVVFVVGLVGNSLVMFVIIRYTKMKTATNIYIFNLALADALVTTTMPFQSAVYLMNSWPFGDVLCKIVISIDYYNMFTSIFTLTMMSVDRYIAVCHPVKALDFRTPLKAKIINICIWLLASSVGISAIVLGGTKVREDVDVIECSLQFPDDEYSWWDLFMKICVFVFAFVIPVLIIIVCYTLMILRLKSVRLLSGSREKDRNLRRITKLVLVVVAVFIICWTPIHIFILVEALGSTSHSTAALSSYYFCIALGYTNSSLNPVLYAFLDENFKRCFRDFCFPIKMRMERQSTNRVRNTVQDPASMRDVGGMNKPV

## CCCCOc1c(O)ccc2c1C13CCN(CC4CC4)C(C2)[C@]1(OC)CCC(=O)C3 (stereo not given in full)
[1]
  Ke: 174 nM
Mu-type opioid receptor [2]
  Ki: 10.9 nM
[3]
  Ki: 13 nM
[4]
  Ke: > 10000 nM
[5]
  Ke: 24.9 nM

## C=CCN1CCC23CC(=O)CC[C@@]2(OC)C1Cc1ccc(O)c(OC)c13 (stereo not given in full)
[1]
  Ke: 4.67 nM
Mu-type opioid receptor [6]
  Ki: 7.29 nM
[7]
  Ki: 25.4 nM
[4]
  Ke: 2270 nM
[5]
  Ke: 4.6 nM

## COc1c(O)ccc2c1C13CCN(CC4CC4)C(C2)[C@]1(O)CCC(=O)C3 (stereo not given in full)
[1]
  Ke: 243 nM
Mu-type opioid receptor [2]
  Ki: 54.4 nM
[3]
  Ki: 23 nM
[4]
  Ke: 8920 nM
[5]
  Ke: 93.8 nM

## COc1cccc2c1[C@]13CCN(CC4CC4)[C@H](C2)[C@]1(OC)CCC(=O)C3 [CYPRODIME]
Mu-type opioid receptor [6]
  Ki: 23.7 nM
[7]
  Ki: 105 nM

## CCO[C@@]12CCC(=O)CC13CCN(CC1CC1)C2Cc1ccc(O)c(OC)c13 (stereo not given in full)
[1]
  Ke: 233 nM
Mu-type opioid receptor [6]
  Ki: 1.42 nM
[7]
  Ki: 5.46 nM
[4]
  Ke: 106 nM
[5]
  Ke: 2.92 nM

## COc1c(O)ccc2c1C13CCN(CC4CC4)C(C2)[C@]1(OC)CCC(=O)C3 (stereo not given in full)
[8]
  Ke: 368 nM
[9]
  Ke: 354 nM
[10]
  Ke: 450 nM
[11]
  Ke: 910 nM
[12]
  Ke: 368 nM
Mu-type opioid receptor [6]
  Ki: 6.15 nM
[13]
  Ke: 284 nM
[14]
  Ke: 97.5 nM
[15]
  Ke: 3.95 nM
[3]
  Ki: 4.18 nM
[16]
  Ke: 316 nM
[17]
  Ke: 1010 nM
[18]
  Ke: 5.62 nM
